Measured values taken from ChEMBL document CHEMBL1124747, “Properties of the nucleic acid photoaffinity labeling agent 3-azidoamsacrine” (J Med Chem, 1990).

Experiments:
[1] = Half-life was evaluated in water in the presence of light; format: ADME
[2] = Relative toxicity against mammalian L5178Y cells at dose 0.008 mg/mL in light-2 condition (expt-I); format: functional, Mus musculus
Summary of the method: (§1)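 L5178Y mouse cells in suspension, 3 × 10^6 cells/mL, were exposed for 20 h at 37 °C in a shaker at 150 rpm under 5% CO2, without an activating enzyme. Light arms were irradiated for 6.5 min with a medium-pressure Hg lamp filtered to remove light below 340 nm; dark arms were not. Toxicity was taken as the Coulter-counted density of treated cells versus solvent control.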

[3] = Relative toxicity against mammalian L5178Y cells at dose 0.005 mg/mL in light condition (expt-II); format: functional, Mus musculus; summary of the method: as §1
[4] = Ability to block cleavage of […] site in NciI enzyme with the light activated test compound/DNA ratio 1(no. of sites=10); += light activation
Summary of the method: (§2)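 pBR322 plasmid mixed with drug at 0.015, 0.12 or 0.48 mM (drug:DNA 1:8, 1:1 or 4:1), equilibrated on ice 30 min in the dark in 5 mM potassium phosphate pH 5.5, then irradiated 1 h with a medium-pressure Hg lamp (<340 nm filtered); dark set kept as control. Digested overnight with 10× excess enzyme plus DTT; fragments resolved on 1.2% agarose in TBE.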

[5] = Viability of L5178Y cells was evaluated at dose 0.005 mg/mL in dark-I condition (expt-I); format: functional, Mus musculus
Summary of the method: (§3)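 L5178Y cells were exposed for 20 h at 3 × 10^6 cells/mL. Light arms then received 6.5 min of Hg-lamp irradiation filtered to remove light below 340 nm. Cells were washed twice in Fischer's medium, grown a further 24 h and held at 3 × 10^5 cells/mL. For viability, 200 cells were plated in soft-agar cloning medium in triplicate dishes, and colonies were counted by an automated counter after 10 days.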

[6] = Ability to block cleavage of C/CGG site in HpaII enzyme with the light activated test compound/DNA ratio 1:8(no. of sites=26); += light activation; summary of the method: as §2
[7] = Viability of L5178Y cells was evaluated at dose 0.005 mg/mL in light condition (expt-II); format: functional, Mus musculus; summary of the method: as §3
[8] = Ability to block cleavage of […] site in NciI enzyme with the light activated test compound/DNA ratio 4(no. of sites=10); += light activation; summary of the method: as §2
[9] = Ability to block cleavage of C/CGG site in HpaII enzyme with the light activated test compound/DNA ratio 4(no. of sites=26); += light activation; summary of the method: as §2
[10] = Ability to block cleavage of G/GNCC site in Restriction endonuclease Sau961 with the light activated test compound/DNA ratio 1:8(no. of sites=15); += light activation; summary of the method: as §2
[11] = Induction frequency for L5178Y cells was evaluated at dose 0.005 mg/mL in dark-I condition (expt-I); format: functional, Mus musculus
Summary of the method: (§4)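 L5178Y suspension cells (3 × 10^6/mL, 5% CO2, 37 °C, shaking) exposed 20 h without activating enzyme; light arm irradiated 6.5 min (Hg lamp, <340 nm filtered). Cells washed, grown 24 h more and kept at 3 × 10^5/mL. Viability from 200 cells in soft agar; TFT (0.1 mg/mL) resistant colonies from 10^6 cells in triplicate dishes, counted at 10 days.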

[12] = Relative mutation induction for L5178Y cells was evaluated at dose 0.005 mg/mL in dark condition (expt-II); format: functional, Mus musculus; summary of the method: as §4
[13] = Viability of L5178Y cells was evaluated at dose 0.008 mg/mL in dark-II condition (expt-I); format: functional, Mus musculus; summary of the method: as §3
[14] = Ability to block cleavage of G/GNCC site in Restriction endonuclease Sau961 with the light activated test compound/DNA ratio 1(no. of sites=15); += light activation; summary of the method: as §2
[15] = Mean value of mutation induction for L5178Y cells was evaluated at dose 0.005 mg/mL in dark-I condition (expt-I); format: functional, Mus musculus; summary of the method: as §4
[16] = Ability to block cleavage of GCC/GGC site in NaeI enzyme with the light activated test compound/DNA ratio 1(no. of sites=4); += light activation; summary of the method: as §2
[17] = Mutation frequency for L5178Y cells was evaluated at dose 0.005 mg/mL in light-I condition (expt-I); format: functional, Mus musculus; summary of the method: as §4
[18] = Relative mutation induction for L5178Y cells was evaluated at dose 0.008 mg/mL in dark-II condition (expt-I); format: functional, Mus musculus
[19] = Mutation frequency for L5178Y cells was evaluated at dose 0.008 mg/mL in dark-II condition (expt-I); format: functional, Mus musculus; summary of the method: as §4
[20] = Ability to block cleavage of TTT/AAA site in DraI enzyme with the light activated test compound/DNA ratio 1:8(no. of sites=3); += light activation; summary of the method: as §2
[21] = Mutation frequency for L5178Y cells was evaluated at dose 0.005 mg/mL in dark condition (expt-II); format: functional, Mus musculus; summary of the method: as §4
[22] = Ability to block cleavage of C/CGG site in HpaII enzyme with the light activated test compound/DNA ratio 1(no. of sites=26); += light activation; summary of the method: as §2
[23] = Ability to block cleavage of AG/CT site in AluI enzyme with the light activated test compound, DNA ratio 1:8(no. of sites=16); += light activation; summary of the method: as §2
[24] = Mean value of mutation induction for L5178Y cells was evaluated at dose 0.008 mg/mL in dark-II condition (expt-I); format: functional, Mus musculus; summary of the method: as §4
[25] = Induction frequency for L5178Y cells was evaluated at dose 0.005 mg/mL in light condition (expt-II); format: functional, Mus musculus; summary of the method: as §4
[26] = Mean value of mutation induction for L5178Y cells was evaluated at dose 0.008 mg/mL in light-II condition (expt-I); format: functional, Mus musculus; summary of the method: as §4
[27] = Ability to block cleavage of GG/CC site in HaeIII enzyme with the light activated test compound/DNA ratio 1:8(no. of sites=22); += light activation; summary of the method: as §2
[28] = Relative toxicity against mammalian L5178Y cells at dose 0.005 mg/mL in dark-1 condition (expt-I); format: functional, Mus musculus; summary of the method: as §1
[29] = Induction frequency for L5178Y cells was evaluated at dose 0.005 mg/mL in light-I condition (expt-I); format: functional, Mus musculus; summary of the method: as §4

COc1cc(NS(C)(=O)=O)ccc1Nc1c2ccccc2nc2cc(N=[N+]=[N-])ccc12.Cl
half-life [1]: 2.02 min
Relative toxicity [2]: 55
Relative toxicity [3]: 65
Blockage activity [4]: Light activation
Viability [5]: 66.7
Blockage activity [6]: Light activation
Viability [7]: 35.7
Blockage activity [8]: Light activation
Blockage activity [9]: Light activation
Blockage activity [10]: Light activation
Induced frequency [11]: 319
Relative activity [12]: 124
Viability [13]: 22.3
Blockage activity [14]: Light activation
Mean value [15]: 99.7
Blockage activity [16]: Light activation
Mutation frequency [17]: 434 10e6 F
Relative activity [18]: 23
Mutation frequency [19]: 565 10e6 F
Blockage activity [20]: Light activation
Mutation frequency [21]: 504 10e6 F
Blockage activity [22]: Light activation
Blockage activity [23]: Light activation
Mean value [24]: 63
Induced frequency [25]: 411
Mean value [26]: 0
Blockage activity [27]: Light activation
Relative toxicity [28]: 69
Induced frequency [29]: 280
